Measured values: ChEMBL document CHEMBL1132567, “Structure-activity studies of conantokins as human N-methyl-D-aspartate receptor modulators” (J Med Chem, 1999)
Starred links: 1 amine or outer side, 2 acyl side, 3 side chain; linkers in the order of their positions; H or OH if unused. Positions of bridges follow the written chain, without caps; N, C: chain ends. Non-standard residues stand in square brackets, D forms with d. Residues, ends and D or L forms follow the SMILES beside them. X1 = NC(=O)CC[C@@H](C(=O)[*:2])[C@H](CC(N)=O)N[*:1]; NMeN = CN[C@@H](CC(N)=O)C(=O)O

Columns and labels:
[1] = target: Glutamate [NMDA] receptor; test: The compound was tested for the inhibitory activity against N-methyl-D-aspartate glutamate receptor from mid-frontal region of human brain by measuring spermine-enhanced [3H]- MK-801 binding
How it was run: (§1)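 Crude synaptosomal membranes from the named human brain region, frozen at -70°C, then washed in water and in 5 mM Tris-HCl pH 7.4. Duplicate tubes at room temperature held membranes (about 0.25 mg/mL protein), 30 μM spermine, 2 nM [3H]MK-801 and peptide at 10^-9–10^-4 M, without added Ca2+ or with 1.5 mM CaCl2. Nonspecific binding was taken with 3 μM unlabeled MK-801. After 45 min, samples were filtered onto GF/B and counted by scintillation.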

[2] = target: Glutamate [NMDA] receptor; test: The compound was tested for the inhibitory activity against N-methyl-D-aspartate glutamate receptor from sensorimotor gyri region of human brain by measuring spermine-enhanced [3H]- MK-801 binding; how it was run: as §1
[3] = target: Glutamate [NMDA] receptor; test: The compound was tested for the inhibitory activity against N-methyl-D-aspartate glutamate receptor from superior temporal region of human brain by measuring spermine-enhanced [3H]- MK-801 binding; how it was run: as §1

Compound | IC50 [1] [nM] | IC50 [2] [nM] | IC50 [3] [nM]
CC[C@@H](C)[C@H](NC(=O)[C@H](CC(C)C)NC(=O)[C@@H]1CCC(=O)NCCCC[C@H](NC(=O)[C@H](CCC(N)=O)NC(=O)[C@H](CC(C)C)NC(=O)[C@H](CCC(=O)O)NC(=O)[C@H](CCC(=O)O)NC(=O)[C@H](CCC(=O)O)NC(=O)CN)C(=O)N[C@@H](CC(N)=O)C(=O)N[C@H](CCC(N)=O)C(=O)N1)C(=O)N[C@@H](CCCN=C(N)N)C(=O)N[C@@H](CCC(=O)O)C(=O)N[C@@H](CCCCN)C(=O)N[C@@H](CO)C(=O)N[C@@H](CC(N)=O)C(N)=O | 8480 |  | 
CC[C@@H](C)[C@H](NC(=O)[C@H](CC(C)C)NC(=O)[C@H](CCC(=O)O)[C@H](CCC(N)=O)NC(=O)[C@H](CC(N)=O)NC(=O)[C@H](CCC(=O)O)NC(=O)[C@H](CCC(N)=O)NC(=O)[C@H](CC(C)C)NC(=O)[C@H](CCC(=O)O)NC(=O)[C@H](CCC(=O)O)NC(=O)[C@H](CCC(=O)O)NC(=O)CN)C(=O)N[C@@H](CCCN=C(N)N)C(=O)N[C@@H](CCC(=O)O)C(=O)N[C@@H](CCCCN)C(=O)N[C@@H](CO)C(=O)N[C@@H](CC(N)=O)C(N)=O | 69 | 59 | 21
CC[C@H](C)[C@H](NC(=O)[C@H](CC(C)C)NC(=O)[C@H](CCC(=O)O)NC(=O)[C@H](CCC(N)=O)NC(=O)[C@H](CC(N)=O)NC(=O)[C@H](C)NC(=O)[C@H](CCC(N)=O)NC(=O)[C@H](CC(C)C)NC(=O)[C@H](CCC(=O)O)NC(=O)[C@H](CCC(=O)O)NC(=O)[C@H](CCC(=O)O)NC(=O)CN)C(=O)N[C@@H](CCCN=C(N)N)C(=O)N[C@@H](CCC(=O)O)C(=O)N[C@@H](CCCCN)C(=O)N[C@@H](CO)C(=O)N[C@@H](CC(N)=O)C(N)=O | 3360 | 766 | 1680
CC[C@H](C)[C@H](NC(=O)[C@H](CC(C)C)NC(=O)[C@H](CCC(=O)O)NC(=O)[C@H](CCC(N)=O)NC(=O)[C@H](CC(N)=O)NC(=O)[C@H](CCCCN)NC(=O)[C@H](CCC(N)=O)NC(=O)[C@H](CC(C)C)NC(=O)[C@H](CCC(=O)O)NC(=O)[C@H](CCC(=O)O)NC(=O)[C@H](CCC(=O)O)NC(=O)CN)C(=O)N[C@@H](CCCN=C(N)N)C(=O)N[C@@H](CCC(=O)O)C(=O)N[C@@H](CCCCN)C(=O)N[C@@H](CO)C(=O)N[C@@H](CC(N)=O)C(N)=O | 11000 |  | 
CC[C@H](C)[C@@H]1NC(=O)[C@H](CC(C)C)NC(=O)[C@@H](NC(=O)[C@H](CCC(N)=O)[C@H](CC(N)=O)NC(=O)[C@H](C)NC(=O)[C@H](CCC(N)=O)NC(=O)[C@H](CC(C)C)NC(=O)[C@H](CCC(=O)O)NC(=O)[C@H](CCC(=O)O)NC(=O)[C@H](CCC(=O)O)NC(=O)CN)CCC(=O)NCCCC[C@@H](C(=O)N[C@@H](CCC(=O)O)C(=O)N[C@@H](CCCCN)C(=O)N[C@@H](CO)C(=O)N[C@@H](CC(N)=O)C(N)=O)NC1=O (H-GEEELQA[X1]ELIKEKSN-NH2; lactam 9-12) | > 20000 |  | 
CSCC[C@H](NC(=O)[C@H](CCCCN)NC(=O)[C@H](CCC(N)=O)NC(=O)[C@H](Cc1ccc(O)cc1)NC(=O)[C@H](CCC(=O)O)NC(=O)[C@H](CCC(=O)O)NC(=O)[C@H](CCC(=O)O)NC(=O)CN)C(=O)N[C@@H](CC(C)C)C(=O)N[C@@H](CCC(=O)O)C(=O)N(C)[C@@H](CC(N)=O)C(=O)N[C@@H](CC(C)C)C(=O)N[C@@H](CCCN=C(N)N)C(=O)N[C@@H](CCC(=O)O)C(=O)N[C@@H](C)C(=O)N[C@@H](CCC(=O)O)C(=O)N[C@H](C(=O)N[C@@H](CCCCN)C(=O)N[C@@H](CCCCN)C(=O)N[C@@H](CC(N)=O)C(=O)N[C@@H](C)C(N)=O)C(C)C (H-GEEEYQKMLE[NMeN]LREAEVKKNA-NH2) | 125 |  | 
H-GEEELQEDQELIREKSD-NH2 | 20 | 18 | 9
H-GEEELQEN-NH2 | 94 | 58 | 23
H-GEEEYQANQELIREKSN-NH2 | 546 | 475 | 570
H-GEEEYQKNQELIREKSN-NH2 | 99 | 47 | 56
